Structures are written as SMILES. The source made the active and inactive calls. Unless noted, no stated cut-off is given here; in the data, active means inhibition above about 30%; inactive means the rest.

The nature of assay [1]: Her2 expression decrease, cell viability multiplex – SKBR3 breast tumor cells, AlphaScreen, ATP viability, primary screen (AID 461;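 active means Her2 level under about 52% in both replicate screens, with viability over 70% of control, limit read from the data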;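 on Her2 level: lower value means less Her2 protein in the cells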;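 on viability: percent of carrier control wells set as 100% viability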). To be noted: SKBR3 Her2 protein level, 18-24 h, measured here: SKBR3 viability, ATP luminescence, at 10 µM. (In general: Alpha assays give light when donor and acceptor beads are brought close together.)
Assay [2] concerns the target Receptor tyrosine-protein kinase erbB-2 (Homo sapiens) (UniProt P04626). The description is as above. To be noted: 18-24 h, at 10 µM, stronger effect = lower value.
Assay [3] is described as follows: reduced viability of SK-BR-3 breast cancer cells – cell-based, 24 h, human, pilot screen (AID 572;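 active means viability at or below 10% of carrier control in both of two separate runs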;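 further: compound exposure lasted between 18 and 24 h rather than exactly 24 h; 100% = carrier-treated control wells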). To be noted: SK-BR-3 viability, CellTiter-Glo luminescence, at 10 µM, stronger effect = lower value. In general terms: ATP-based viability assays read luminescence as a measure of living cells.
Assay [4] can be described thus: HUVEC growth inhibition – cell-based, human, primary screen (AID 575;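 active means viability at or below 30% in both replicate assays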;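 further: 100% = median of untreated cell wells with 0.1% DMSO on each plate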). To be noted: HUVEC proliferation, CellTiter-Glo luminescence, 72 h; at 10 µM; stronger effect = lower value. A digest of the protocol:
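Assay system: primary human umbilical vein endothelial cells / Buffer or medium: endothelial basal medium with 2% FBS plus growth supplements / Compound dosing: one dose, 10 µM final, 0.1% DMSO / Timing: 72 h treatment at 37 °C / Signal: CTG luminescence / Benchmarks: 32 DMSO-only cell-control wells (high), 32 MePR drug-control wells (low) per plate / Plate: collagen-coated 384-well format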

Assay [5] is described as follows: H69AR cell proliferation blockers – human, duplicate replicates, primary screen (AID 580;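 active means viability at or under a set limit in both replicates, limit being median viability minus 3 SD, cut at about 48% in these data, passing the limit was not always enough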;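 further: 100% = mean luminescence of untreated wells and 0% = no signal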). Conditions: H69AR lung tumor cells viability, ATP luminescence, 72 h; at 10 µM; stronger effect = lower value.
A short description of assay [6]: MRP1 drug-resistance reversers in H69AR cells – cell-based, doxorubicin co-treatment, pilot screen (AID 601;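 active means viability loss from added drug above about 55%, and viability with drug at most 40%, in both replicates, limit read from the data, passing the limit was not always enough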). Conditions: CellTiter-Glo, 72 h, at 10 µM; for differential viability (reversal): stronger effect = higher value.
A short description of assay [7]: yeast transport mutant growth inhibition pilot in 384-well plates, post-Golgi transport modulator project (AID 636; in the data active means inhibition above about 31%). Conditions: absorbance 615 nm, about 18 h, stronger effect = higher value.
Assay [8] can be described thus: growth suppression of yeast trafficking mutant, preliminary HTS, modulators of trafficking downstream of Golgi apparatus project, 1536-format plate, OD 615 nm (AID 637). Conditions: yeast transport mutant growth, absorbance 615 nm, 18 h; stronger effect = higher value.
[9] abbreviates: H69AR cells + 2 uM doxorubicin, measured here: viability with 2 uM doxorubicin, stronger effect = lower value.
The mark [10] stands for this setting: H69AR cells, compound alone cytotoxicity.

Receptor tyrosine-protein kinase erbB-2 (Homo sapiens), sequence (P04626 whole entry, looked up): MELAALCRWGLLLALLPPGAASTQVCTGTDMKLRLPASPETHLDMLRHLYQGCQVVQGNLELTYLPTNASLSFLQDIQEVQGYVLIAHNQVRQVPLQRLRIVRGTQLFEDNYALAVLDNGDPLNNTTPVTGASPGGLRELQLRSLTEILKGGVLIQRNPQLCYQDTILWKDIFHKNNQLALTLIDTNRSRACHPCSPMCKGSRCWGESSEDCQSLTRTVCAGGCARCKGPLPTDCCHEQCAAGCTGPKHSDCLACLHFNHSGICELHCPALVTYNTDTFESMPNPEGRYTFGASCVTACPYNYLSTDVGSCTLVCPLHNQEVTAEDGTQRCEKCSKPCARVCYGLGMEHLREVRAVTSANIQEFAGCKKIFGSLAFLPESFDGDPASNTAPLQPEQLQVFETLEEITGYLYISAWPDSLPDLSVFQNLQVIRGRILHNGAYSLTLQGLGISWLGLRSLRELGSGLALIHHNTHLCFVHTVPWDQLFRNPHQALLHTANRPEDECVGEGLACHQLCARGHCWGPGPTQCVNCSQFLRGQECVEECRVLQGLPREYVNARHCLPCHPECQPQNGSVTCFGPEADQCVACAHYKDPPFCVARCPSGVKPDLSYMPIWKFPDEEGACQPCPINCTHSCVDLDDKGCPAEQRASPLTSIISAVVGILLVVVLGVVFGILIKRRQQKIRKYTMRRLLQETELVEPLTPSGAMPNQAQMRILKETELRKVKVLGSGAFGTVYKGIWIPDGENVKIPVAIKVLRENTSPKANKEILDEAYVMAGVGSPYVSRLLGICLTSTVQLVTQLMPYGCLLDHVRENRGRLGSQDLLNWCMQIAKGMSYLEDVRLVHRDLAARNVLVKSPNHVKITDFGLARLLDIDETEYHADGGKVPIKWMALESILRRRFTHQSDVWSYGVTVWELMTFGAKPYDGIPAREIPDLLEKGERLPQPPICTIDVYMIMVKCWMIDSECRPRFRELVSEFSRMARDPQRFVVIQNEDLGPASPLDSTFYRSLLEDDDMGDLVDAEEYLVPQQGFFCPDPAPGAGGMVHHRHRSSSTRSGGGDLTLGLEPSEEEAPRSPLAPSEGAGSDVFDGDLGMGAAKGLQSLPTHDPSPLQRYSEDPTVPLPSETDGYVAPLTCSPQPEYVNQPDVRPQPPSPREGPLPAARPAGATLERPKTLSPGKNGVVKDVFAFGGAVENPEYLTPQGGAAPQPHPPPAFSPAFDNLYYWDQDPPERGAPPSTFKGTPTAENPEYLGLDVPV

For the compound `Cc1ccccc1-c1nc2ccccc2c(=O)n1C1CCS(=O)(=O)C1` (stereo not given), the viability was 96.5% in assay [1]; 96.5% (inactive) in assay [3]; 108% (inactive) in assay [4]; 90.3% (inactive) in assay [5]; 100% in assay [6] (setting [9]); 90.3% in assay [6] (setting [10]). Moreover, in assay [2], the Her2 level was 91.5% (inactive). Further, the differential viability (reversal) in assay [6] (H69AR cells + 2 uM doxorubicin) was -9.98% (inactive). The inhibition in assay [7] was 0.26% (inactive); in assay [8], 0.97% (inactive).

Take `COC(=O)C1=CN(C)C=C(C(=O)OC)C1c1ccc(O)c(OC)c1`: the viability in assay [1] is 96.5%; in assay [3], 96.5% (inactive); in assay [4], 88.1% (inactive); in assay [5], 100% (inactive); in assay [6] (setting [9]) it was 93.4%; in assay [6] (setting [10]), 100%. The Her2 level in assay [2] is 98% (inactive). Moreover, in assay [6] (H69AR cells + 2 uM doxorubicin), the differential viability (reversal) is 6.83% (inactive). For the same compound, the inhibition was -3.16% (inactive) in assay [7] and 4% (inactive) in assay [8].

For `CC(NC(=O)NCCCC(=O)O)(C(F)(F)F)C(F)(F)F`, the viability is 104% in assay [1]; 104% (inactive) in assay [3]; 97.6% (inactive) in assay [4]; 105% (inactive) in assay [5]; 96.5% in assay [6] (setting [9]); 105% in assay [6] (setting [10]). The Her2 level in assay [2] is 82% (inactive). Further, in assay [6] (H69AR cells + 2 uM doxorubicin), the differential viability (reversal) was 8.72% (inactive). The values for the inhibition in assay [7] and in assay [8] were -7.53% (inactive) and 1.59% (inactive), respectively.

For the compound `CCOC(=O)CSc1nc2cc(C(=O)N3CCC(C(N)=O)CC3)ccc2c(=O)n1-c1ccccc1`, the viability in assay [1] was 98%; in assay [3], 98% (inactive); in assay [4] it was 76.5% (inactive); in assay [5] it was 100% (inactive); in assay [6] (setting [9]), 92.4%; in assay [6] (setting [10]), 100%. For the same compound, the Her2 level in assay [2] is 95% (inactive). Further, the differential viability (reversal) in assay [6] (H69AR cells + 2 uM doxorubicin) is 7.63% (inactive). For the same compound, the inhibition in assay [7] is -3.95% (inactive); in assay [8], -4.17% (inactive).

Regarding `CC1CN(CC(O)COc2ccc(C(C)C)cc2)CC(C)O1` (stereo not given), the viability in assay [1] is 93%; in assay [3], 93% (inactive); in assay [4] it was 94.9% (inactive); in assay [5], 76.2% (inactive); in assay [6] (setting [9]), 72.4%; in assay [6] (setting [10]), 76.2%. Further, the Her2 level in assay [2] is 94.5% (inactive). Besides, in assay [6] (H69AR cells + 2 uM doxorubicin), the differential viability (reversal) is 3.78% (inactive). The inhibition in assay [7] is 18.6% (inactive); in assay [8] it was 6% (inactive).

For the compound `Cn1c(=O)cc(SCC(=O)NCC2CCCO2)c2ccc(Cl)cc21` (stereo not given), the viability is 88.5% in assay [1]; 88.5% (inactive) in assay [3]; 89% (inactive) in assay [4]; 85.1% (inactive) in assay [5]; 89.1% in assay [6] (setting [9]); 85.1% in assay [6] (setting [10]). The Her2 level in assay [2] is 88% (inactive). Also, the differential viability (reversal) in assay [6] (H69AR cells + 2 uM doxorubicin) was -4% (inactive). Besides, the results for the inhibition in assay [7] and in assay [8] were -0.26% (inactive) and -3.71% (inactive), respectively.

For `O=C(CN(Cc1cccs1)C(=O)CNS(=O)(=O)c1ccccc1)NCc1ccco1`, the viability in assay [1] is 98%; in assay [3], 98% (inactive); in assay [4], 101% (inactive); in assay [5] it was 101% (inactive); in assay [6] (setting [9]), 88%; in assay [6] (setting [10]) it was 101%. Besides, the Her2 level in assay [2] is 96.5% (inactive). In addition, in assay [6] (H69AR cells + 2 uM doxorubicin), the differential viability (reversal) is 12.7% (inactive). In addition, the inhibition in assay [7] is 0.13% (inactive); in assay [8] it was -3.33% (inactive).

For `O=C(Cn1cnc2c(nnn2-c2ccc(F)cc2)c1=O)NCc1ccco1`, the viability in assay [1] was 97%; in assay [3], 97% (inactive); in assay [4], 97.1% (inactive); in assay [5], 84.8% (inactive); in assay [6] (setting [9]), 85.7%; in assay [6] (setting [10]), 84.8%. Moreover, the Her2 level in assay [2] was 74% (inactive). In addition, the differential viability (reversal) in assay [6] (H69AR cells + 2 uM doxorubicin) was -0.975% (inactive). Also, the inhibition in assay [7] is -0.39% (inactive); in assay [8] it was -2.73% (inactive).

As to `CCCc1cc(C(=O)Nc2ccccc2C(=O)OC)no1`, the viability was 89.5% in assay [1]; 89.5% (inactive) in assay [3]; 64.7% (inactive) in assay [4]; 89.3% (inactive) in assay [5]; 82% in assay [6] (setting [9]); 89.3% in assay [6] (setting [10]). Besides, the Her2 level in assay [2] was 109% (inactive). For the same compound, in assay [6] (H69AR cells + 2 uM doxorubicin), the differential viability (reversal) is 7.36% (inactive). Moreover, the values for the inhibition in assay [7] and in assay [8] were 4.1% (inactive) and 14.5% (inactive), respectively.

On to `COC(=O)c1cn(-c2ccccc2)nc1C(=O)OC`, for which the viability in assay [1] is 93.5%; in assay [3], 93.5% (inactive); in assay [4] it was 91% (inactive); in assay [5], 97.8% (inactive); in assay [6] (setting [9]), 86.9%; in assay [6] (setting [10]), 97.8%. In addition, the Her2 level in assay [2] is 89.5% (inactive). For the same compound, in assay [6] (H69AR cells + 2 uM doxorubicin), the differential viability (reversal) was 10.9% (inactive). In addition, the inhibition in assay [7] is -4.8% (inactive); in assay [8], -1.97% (inactive).

As for `Cc1ccnc(N2CCN(C(=O)CSc3nc4ccccc4nc3N3CCCCC3)CC2)c1`, the viability in assay [1] was 109%; in assay [3], 109% (inactive); in assay [4] it was 62% (inactive); in assay [5], 92.7% (inactive); in assay [6] (setting [9]), 83%; in assay [6] (setting [10]), 92.7%. For the same compound, in assay [2], the Her2 level is 70.5% (inactive). Besides, the differential viability (reversal) in assay [6] (H69AR cells + 2 uM doxorubicin) is 9.7% (inactive). Further, the figures for the inhibition in assay [7] and in assay [8] were -3.03% (inactive) and -2.83% (inactive), respectively.

As to `Cn1c(=O)c(C(=S)NC(=O)C2CC2)c(N)n(Cc2ccccc2)c1=O`, the viability in assay [1] is 70.5%; in assay [3], 70.5% (inactive); in assay [4], 59.9% (inactive); in assay [5], 78.1% (inactive); in assay [6] (setting [9]) it was 84.7%; in assay [6] (setting [10]) it was 78.1%. For the same compound, the Her2 level in assay [2] was 74.5% (inactive). Besides, in assay [6] (H69AR cells + 2 uM doxorubicin), the differential viability (reversal) is -6.6% (inactive). Further, the inhibition was -1.05% (inactive) in assay [7] and -3.65% (inactive) in assay [8].

For `Cc1csc(NC(=O)CCS(=O)(=O)c2ccc(Br)cc2)n1`, the viability is 99.5% in assay [1]; 99.5% (inactive) in assay [3]; 82.5% (inactive) in assay [4]; 73% (inactive) in assay [5]; 75.9% in assay [6] (setting [9]); 73% in assay [6] (setting [10]). Besides, the Her2 level in assay [2] is 96.5% (inactive). In addition, the differential viability (reversal) in assay [6] (H69AR cells + 2 uM doxorubicin) is -2.92% (inactive). Besides, the inhibition was -0.81% (inactive) in assay [7] and 22.7% (inactive) in assay [8].

For the compound `CCC(C)NC(=O)CCNS(=O)(=O)c1ccc(Br)cc1` (stereo not given), the viability in assay [1] was 95.5%; in assay [3] it was 95.5% (inactive); in assay [4], 99.2% (inactive); in assay [5], 98.5% (inactive); in assay [6] (setting [9]) it was 95.8%; in assay [6] (setting [10]) it was 98.5%. The Her2 level in assay [2] was 73% (inactive). Further, in assay [6] (H69AR cells + 2 uM doxorubicin), the differential viability (reversal) was 2.66% (inactive). The inhibition in assay [7] was -4.74% (inactive); in assay [8], -1.67% (inactive).

`COc1ccc2ccccc2c1CN1CCCC(CO)C1` (stereo not given): the viability in assay [1] is 92.5%; in assay [3], 92.5% (inactive); in assay [4] it was 92.9% (inactive); in assay [5], 82% (inactive); in assay [6] (setting [9]), 80.5%; in assay [6] (setting [10]), 82%. The Her2 level in assay [2] is 85.5% (inactive). In assay [6] (H69AR cells + 2 uM doxorubicin), the differential viability (reversal) was 1.51% (inactive). Besides, the inhibition in assay [7] is -1.82% (inactive); in assay [8], 0.82% (inactive).

With `O=C(O)c1ccc2noc(-c3ccccc3)c2c1`, the viability in assay [1] is 127%; in assay [3] it was 127% (inactive); in assay [4], 86.9% (inactive); in assay [5], 97.8% (inactive); in assay [6] (setting [9]), 92.4%; in assay [6] (setting [10]) it was 97.8%. Further, the Her2 level in assay [2] is 106% (inactive). For the same compound, in assay [6] (H69AR cells + 2 uM doxorubicin), the differential viability (reversal) is 5.36% (inactive). Moreover, the inhibition in assay [7] was -4.74% (inactive); in assay [8], -4% (inactive).

One may read the viability as a read-out of living cells in per cent, often relative to untreated cells. Broadly, the inhibition is the relative decrease from the control value, in per cent.

Source of the values: PubChem BioAssay.
